Data set [1] has as its target T1, D(3) dopamine receptor (Homo sapiens, UniProt P35462). Nature of the data set: Antagonist activity at ProLink-tagged D3 receptor (unknown origin) expressed in CHO cells assessed as inhibition of dopamine-stimulated beta-arrestin binding treated for 90 mins prior to dopamine challenge by PathHunter DiscoveRx assay. The data set is classed as cell-based.
Data set [2] has as its system HEK293. The experiment in a line: Ratio of Ki for human D3 receptor expressed in HEK293 cell membrane to Ki for human D2L receptor expressed in HEK cell membrane. The data set is classed as cell-based. The essentials: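 Competition binding with [3H]methylspiperone on membranes from stable HEK cells. […] Incubation 90 min at room temperature in EBSS with sodium metabisulfite, nonspecific binding with 4 µM (+)-butaclamol, then GF/C filtration and scintillation counting. Ki from IC50 via Cheng–Prusoff.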

Data set [3] has as its target T2, D(2) dopamine receptor (Homo sapiens, UniProt P14416). Nature of the data set: Antagonist activity at ProLink-tagged D2 receptor (unknown origin) expressed in CHO cells assessed as inhibition of dopamine-stimulated beta-arrestin binding treated for 90 mins prior to dopamine challenge by PathHunter DiscoveRx assay. The data set is classed as cell-based.
Data set [4] concerns the target T1, D(3) dopamine receptor. The experiment in a line: Displacement of [3H]methylspiperone from human D3 receptor expressed in HEK293 cell membrane after 90 mins by scintillation counting analysis. The data set is classed as cell membranes.
Data set [5] has as its system CHO. The experiment in a line: Ratio of AC50 for ProLink-tagged D3 receptor (unknown origin) expressed in CHO cells to AC50 for ProLink-tagged D2 receptor (unknown origin) expressed in CHO cells by beta-arrestin assay. The data set is classed as cell-based. The note with it: Homo sapiens.
Data set [6] addresses T2, D(2) dopamine receptor. Nature of the data set: Antagonist activity at D2 receptor (unknown origin) expressed in Flp-In TREx 293 cells coexpressing chimeric Gqi5 protein assessed as calcium accumulation by Fluo-8AM dye based fluorescence analysis. The data set is classed as functional, cell-based.
The target of data set [7] is T2, D(2) dopamine receptor. Nature of the data set: Displacement of [3H]methylspiperone from human D2L receptor expressed in HEK cell membrane after 90 mins by scintillation counting analysis. The data set is classed as cell membranes, HEK293.
Data set [8] relates to Brain. Nature of the data set: Cmax in C57BL/6 mouse brain at 30 mg/kg, ip administered as single dose measured within 15 mins after drug challenge. The data set is classed as ADME, organism-based. Details: dose 30 mg/kg, route intraperitoneal. As to conditions: in vivo, 0.25 h. The essentials: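 Male C57BL/6 mice (N = 3) got a single 30 mg/kg ip dose in 10% NMP + 20% PEG 400 + 70% of 25% HP-β-CD in water. Plasma and brain concentration–time profiles were measured.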

Data set [9] concerns Plasma. Nature of the data set: Stability of the compound in human plasma assessed as compound remaining after 2 hrs. The data set is classed as ADME, cell-free.
The subject of data set [10] is Caco-2. Nature of the data set: Apparent permeability from basolateral to apical side in human Caco2 cells. The data set is classed as ADME, cell-based.
Data set [11] relates to Liver. Nature of the data set: Intrinsic half-life in mouse liver microsomes. The data set is classed as ADME.
In data set [12] the test system is Caco-2. Nature of the data set: Apparent permeability from apical to basolateral side in human Caco2 cells. The data set is classed as ADME, cell-based.
A short description of data set [13]: Aqueous kinetic solubility of the compound in PBS buffer. The data set is classed as physicochemical.
Data set [14] concerns Plasma. The experiment in a line: Stability of the compound in mouse plasma assessed as compound remaining after 2 hrs. The data set is classed as ADME, cell-free.

This is an account of results in ChEMBL document CHEMBL3232915, “Discovery, optimization, and characterization of novel D2 dopamine receptor selective antagonists” (J Med Chem, 2014).

pKi: −log10 of the molar value.

T1 sequence (P35462 whole entry): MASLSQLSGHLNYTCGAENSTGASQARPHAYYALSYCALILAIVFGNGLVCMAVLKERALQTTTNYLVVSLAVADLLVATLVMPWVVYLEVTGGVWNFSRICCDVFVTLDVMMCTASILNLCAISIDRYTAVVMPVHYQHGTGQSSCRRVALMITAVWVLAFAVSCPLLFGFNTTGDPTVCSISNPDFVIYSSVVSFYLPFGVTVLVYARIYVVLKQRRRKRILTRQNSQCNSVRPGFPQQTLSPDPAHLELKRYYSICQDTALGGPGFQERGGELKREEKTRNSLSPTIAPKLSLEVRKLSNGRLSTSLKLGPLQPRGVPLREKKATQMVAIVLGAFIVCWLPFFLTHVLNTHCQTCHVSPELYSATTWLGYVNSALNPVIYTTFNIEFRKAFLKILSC
T2 sequence (P14416 whole entry): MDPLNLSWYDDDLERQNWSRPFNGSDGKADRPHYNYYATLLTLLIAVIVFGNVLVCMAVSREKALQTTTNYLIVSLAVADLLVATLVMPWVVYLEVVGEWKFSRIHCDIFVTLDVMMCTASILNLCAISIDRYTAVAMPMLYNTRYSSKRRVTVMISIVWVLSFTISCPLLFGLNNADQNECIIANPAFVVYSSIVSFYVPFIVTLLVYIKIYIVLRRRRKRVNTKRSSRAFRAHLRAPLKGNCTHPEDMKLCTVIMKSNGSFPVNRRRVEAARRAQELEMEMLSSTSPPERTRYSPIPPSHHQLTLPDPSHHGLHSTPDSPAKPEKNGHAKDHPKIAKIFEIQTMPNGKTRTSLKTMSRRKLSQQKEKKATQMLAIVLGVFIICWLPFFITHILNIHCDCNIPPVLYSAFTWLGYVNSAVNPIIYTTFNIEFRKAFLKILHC

In the case of `CCN1C(=O)c2ccccc2[S@+]([O-])c2ccc(C(=O)NCc3ccc(F)cc3)cc21`, the values for the AC50 in [1], in data set [3] and in data set [6] were 3240 nM, 576 nM and 56 nM, respectively. Also, the Ratio Ki in data set [2] is 2.6. Moreover, the figures for the pKi in data set [4] and in data set [7] were 6.64 and 7.05, respectively. Moreover, in [5], the Ratio turned out to be 5.6.

On to `CN1C(=O)c2ccccc2[S@+]([O-])c2ccc(C(=O)NCCc3cccs3)cc21`, for which, in [8], the Cmax was determined as 4.19 µmol/kg. Moreover, the Stability in data set [9] is 98.4%; in [14], 95.2%. Further, the Papp was determined as 23.8 ×10⁻⁶ cm/s in data set [10] and 18.8 ×10⁻⁶ cm/s in data set [12]. Further, in [11], the t1/2 is 24.7 min. The pKi in [4] is 5.39. In data set [13], this molecule returned a Kinetic_solubility of 113.3 µM.

`CN1C(=O)c2ccccc2[S@+]([O-])c2ccc(C(=O)NCCN3CCCC3)cc21`: the AC50 came out at 4570 nM in [1], 363 nM in [3] and 70 nM in data set [6]. Moreover, the Ratio Ki in data set [2] was 1.7. Besides, the values for the pKi in [4] and in data set [7] were 6.46 and 6.68, respectively. Besides, the Ratio in data set [5] came to 12.6.

Regarding `CCN1C(=O)c2ccccc2[S@+]([O-])c2ccc(C(=O)NCc3ccc(C#N)cc3)cc21`, the values for the AC50 in data set [1], in data set [3] and in data set [6] were 1620 nM, 257 nM and 112 nM, respectively. For the same molecule, in data set [2], the Ratio Ki was determined as 5.7. In addition, the values for the pKi in [4] and in [7] were 6.89 and 7.64, respectively. In addition, in [5], the Ratio was 6.3.

With `CCN1C(=O)c2ccccc2[S@+]([O-])c2ccc(C(=O)N[C@H](C)c3ccc4ccccc4c3)cc21`, the AC50 in [1] worked out at 32400 nM; in data set [3], 2890 nM; in data set [6], 353 nM. The Ratio Ki in [2] is 11.7. Besides, the negative-log Ki (pKi) is 5.47 in data set [4] and 6.54 in data set [7]. Moreover, the Ratio in data set [5] turned out to be 11.2.

For `CCN1C(=O)c2ccccc2[S@+]([O-])c2ccc(C(=O)N[C@H](C)c3ccc(Br)cc3)cc21`, the results for the AC50 in data set [1], in data set [3] and in data set [6] were 9130 nM, 1290 nM and 223 nM, respectively. In data set [2], the Ratio Ki is 1.7. In addition, the figures for the pKi in data set [4] and in [7] were 6.06 and 6.28, respectively. Further, the Ratio in data set [5] was 7.1.
